Many of the other results were omitted from the sample, so hits are more common in it than they were.
Lung fibro prol = blocks proliferation of human lung fibroblasts | LL 47 human lung fibroblast viability, ATP luminescence; hits give low values | viability, % at 10 µM | hit rate 1.1% among 85,000 | AID 719;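 active = viability at or below 50% in the single dose screen; inactive = viability above 50%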;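 also: compound exposure lasted 72 h before the ATP readout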
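Material: Human LL 47 lung fibroblast cells | Input: 1,150 cells/well | Buffer or medium: IMEM plus 15% FBS | Compound dosing: 0.1% DMSO in all compound wells | Times: Overnight cell rest, 72 h compound treatment at 37 °C | Signal: CellTiter-Glo luminescence measuring cellular ATP | Measure: % viability versus median cells-only luminescence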
bCat KO growth = beta-catenin-lacking colon tumor cell growth suppression | HCT116 beta-catenin knockout viability, CellTiter-Glo, 60 h; hits give low values | viability, % at 10 µM | hit rate 1.5% among 140,000 | AID 818;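 active = viability at or under a set limit, the compound median less 4 SD, cut at about 6% in these data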
HUVEC inhibit = human endothelial cell proliferation inhibition; HUVEC proliferation, CellTiter-Glo luminescence, 72 h; hits give low values; viability, % at 10 µM (by protocol); hit rate 1.1% among 86,000;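 active = viability at or below 30%; inactive = viability above 30%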
HCT116 PTEN-null = suppresses growth of cells with PTEN deletion | HCT116 PTEN-null viability, CellTiter-Glo, 60 h; hits give low values | viability, % at 10 µM | hit rate 1.2% among 140,000;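 active = viability at or below a set limit, 4 SD under the median of all tested compounds, cut at about 3.7% in these data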;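 also: PTEN knockout HCT116 line with beta catenin targeted HCT116 as companion control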
H69AR growth 86K = growth inhibitors of human H69AR lung tumor cells | H69AR lung tumor viability, ATP luminescence, 72 h; hits give low values | viability, % at 10 µM | hit rate 6% among 85,000 | AID 598;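 active = viability at or below 40%; inactive = viability above 40%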;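 also: multidrug resistant small cell line overexpressing MRP-1 efflux transporter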
Large screens that a line does not name were inactive.

CN1C(=O)C(O)(CC(=O)c2ccc(F)cc2)c2cc(Br)ccc21 (stereo not drawn)	H69AR growth 86K 25
COC(=O)c1sc(-c2ccccc2)cc1NC(=O)c1ccc(OC)cc1	bCat KO growth 3.1 (no result: Lung fibro prol, HUVEC inhibit, H69AR growth 86K)
Cc1ccccc1NC(=O)c1c(O)c2cccc3c2n(c1=O)CC3	none (no result: bCat KO growth, HCT116 PTEN-null)
CCOC(=O)c1c(C)sc2c1N(C(=O)CCl)c1cc(Cl)ccc1S2	Lung fibro prol 2.6, bCat KO growth 2.3, HUVEC inhibit 17, HCT116 PTEN-null 2.2, H69AR growth 86K 0.7
CCc1ccccc1N1CSC2=C(C#N)C(c3ccccc3F)CC(=O)N2C1 (stereo not drawn)	H69AR growth 86K 29
Oc1c(Cl)cc(Cl)c2c1NCCC2	H69AR growth 86K 4.4
Cc1ccc(NC(=O)COc2ccccc2CNC(C)(C)CC(C)(C)C)cc1	Lung fibro prol 35, bCat KO growth 1.4, HCT116 PTEN-null 1.8, H69AR growth 86K 1.6
Cc1ccc(C23CC4CC(CC(NC(=O)N5CCN(C)CC5)(C4)C2)C3)cc1	bCat KO growth 1.5, HCT116 PTEN-null 1.6
Cc1ccc(C#CC[N+]2(CC#Cc3ccc(C)cc3)CCCCC2)cc1	none (no result: Lung fibro prol, HUVEC inhibit, H69AR growth 86K)
O=C(Cc1ccc(F)cc1)N/N=C/c1ccncc1	none (no result: Lung fibro prol, HUVEC inhibit, H69AR growth 86K)
O=C(Nc1ccc(NC(=O)c2sc3ccccc3c2Cl)cc1)c1ccco1	bCat KO growth 1.4, HCT116 PTEN-null 1.5 (no result: Lung fibro prol, HUVEC inhibit, H69AR growth 86K)
Cc1ccc(S(=O)(=O)NNC(=O)NC23CC4CC(CC(C4)C2)C3)cc1	none (no result: Lung fibro prol, HUVEC inhibit, H69AR growth 86K)
CCCCNC(=S)N(C)/N=C/c1ccc(OCc2ccc(C(=O)OC)cc2)c(OC)c1	none (no result: Lung fibro prol, HUVEC inhibit, H69AR growth 86K)
C/C(=N\NC(=O)CSc1nc2ccccc2s1)c1ccco1	none (no result: Lung fibro prol, HUVEC inhibit, H69AR growth 86K)
Cc1ccc(NC(=O)c2ccc(N/N=C/c3cccc(O)c3)c([N+](=O)[O-])c2)cc1	bCat KO growth 2.9, HCT116 PTEN-null 1.9 (no result: Lung fibro prol, HUVEC inhibit, H69AR growth 86K)
CC(=O)N1CCc2c(sc(NC(=O)c3ccc4c(c3)OCCO4)c2C#N)C1	H69AR growth 86K 24
Cc1oc(-c2cccc(Cl)c2)nc1CN1CCC(C(=O)N2CCN(c3ccccn3)CC2)CC1	H69AR growth 86K 33 (no result: bCat KO growth, HCT116 PTEN-null)
CCCCn1c(N)c(-c2nc3ccccc3o2)c2c([N+](=O)[O-])nn(C)c(=O)c21	none (no result: Lung fibro prol, HUVEC inhibit, H69AR growth 86K)
CCN(CC)S(=O)(=O)c1cccc(C(=O)Nc2cccc(C)c2)c1	H69AR growth 86K 25
C=CCOc1ccc(C2OC34CCCCC3C(C#N)(C#N)C2(C#N)C(=N)O4)cc1 (stereo not drawn)	H69AR growth 86K 13
CCCn1c(SCC(=O)NCCc2ccccc2)nnc1-c1ccco1	none
CCOC(=O)CSC1=C(C#N)C(=O)NC(c2ccc(OC)cc2)S1 (stereo not drawn)	H69AR growth 86K 2.2
N#CC1=C(N)Nc2nc3ccccc3n2C1c1ccc(Cl)cc1 (stereo not drawn)	none (no result: Lung fibro prol, HUVEC inhibit, H69AR growth 86K)
Cc1nc(Nc2ccc3c(c2)OCO3)c2oc3ccccc3c2n1	none (no result: Lung fibro prol, HUVEC inhibit, H69AR growth 86K)
O=C(Nc1ccc(Oc2cccc3ccccc23)cc1)c1ccco1	none
Cc1ccc(C(=O)c2ccccc2C(=O)OCC(=O)Nc2cccc([N+](=O)[O-])c2)cc1	none (no result: Lung fibro prol, HUVEC inhibit, H69AR growth 86K)
CCCS(=O)(=O)C(=C(Nc1ccccc1)Nc1ccccc1)S(=O)(=O)CCC	H69AR growth 86K 30.5
CCN(c1ccccc1)S(=O)(=O)c1ccc(N)c(OC)c1	H69AR growth 86K 17
Cc1c(C(=O)N2CCOCC2)[nH]c2c1C(=O)CC(c1ccccc1Cl)C2 (stereo not drawn)	H69AR growth 86K 21.9
Cc1ccccc1NC(=S)NNC(=O)c1csc2c1CCC(C)C2 (stereo not drawn)	none (no result: Lung fibro prol, HUVEC inhibit, H69AR growth 86K)
O=C(O)c1cccc(NC(=O)c2cccc(S(=O)(=O)N3CCCCC3)c2)c1	none
CC1=C(C(=O)OC(C)C)[C@@H](c2ccc(C)o2)NC(=O)N1	none (no result: Lung fibro prol, HUVEC inhibit, H69AR growth 86K)
O=S(=O)(Nc1nc2ccccc2nc1NCc1ccco1)c1ccc(Cl)cc1	none
CC(C)(C)[C@]1(O)CCN2C[C@H]3c4ccccc4CCc4cccc(c43)[C@@H]2C1	none (no result: Lung fibro prol, HUVEC inhibit, H69AR growth 86K)
O=C(O)C1CCN(c2nc(-c3ccccc3)nc3c2oc2ccccc23)CC1	H69AR growth 86K 19
CCOc1ccc(/C=N/OCC(=O)NCc2ccc3c(c2)OCO3)cc1OC	none (no result: Lung fibro prol, HUVEC inhibit, H69AR growth 86K)
CCCCN1C[C@H](O)[C@@H](O)[C@H](O)[C@H]1CO	bCat KO growth 1.0, HCT116 PTEN-null 1.2
CCOC(=O)COc1cccc2c(=O)n(CC(=O)NCCc3ccccc3)ccc12	none (no result: Lung fibro prol, HUVEC inhibit, H69AR growth 86K)
COc1ccc(CCNC(=O)Cn2cc(C(F)(F)F)cc(Cl)c2=O)cc1	none (no result: Lung fibro prol, HUVEC inhibit, H69AR growth 86K)
COC(=O)c1[nH]c2cc(C)ccc2c1NC(=O)CN1CCCc2ccccc21	bCat KO growth 5.5 (no result: Lung fibro prol, HUVEC inhibit, H69AR growth 86K)
COc1ccc(Cc2nnc(SCC(=O)N3CCc4ccccc4C3)o2)cc1	none
COc1ccccc1NS(=O)(=O)c1cc(NC(=O)Nc2ccc(Cl)cc2Cl)ccc1N1CCCCC1	none (no result: Lung fibro prol, HUVEC inhibit, H69AR growth 86K)
COc1ccc(-c2cc3ccccc3oc2=O)cc1NC(=O)c1ccc(Br)o1	H69AR growth 86K 32
O=[N+]([O-])c1cc(-c2ncccn2)cs1	none (no result: Lung fibro prol, HUVEC inhibit, H69AR growth 86K)
COC(=O)c1ccc(CSc2nnc(NC(=O)c3cc4c(s3)CCCC4)s2)cc1	H69AR growth 86K 7.6
Cc1ccc(NC(=O)c2ccc(Nc3c([N+](=O)[O-])cc([N+](=O)[O-])cc3[N+](=O)[O-])cc2)cc1	bCat KO growth 4.5, HCT116 PTEN-null 2.3 (no result: Lung fibro prol, HUVEC inhibit, H69AR growth 86K)
CCCc1cc(=O)[nH]c(Nc2ccc(N3CCCCC3)cc2)n1	none
CN(c1ccc(C(=O)N2CCN(Cc3ccc4c(c3)OCO4)CC2)cc1)S(=O)(=O)c1ccccc1	none
COc1ccc(CC(=O)Nc2ccc(-c3noc(-c4ccc(Cl)cc4)n3)cc2)cc1	Lung fibro prol 19, bCat KO growth 1.6, HCT116 PTEN-null 0.9, H69AR growth 86K 5.1
Cc1cccc(C(=O)CC(=O)c2cc(Cl)ccc2O)c1	Lung fibro prol 31, HUVEC inhibit 3.3, H69AR growth 86K 18
Cc1ccc(C(=O)N/C(=C\c2ccc(Cl)cc2)C(=O)NCC2CCCO2)cc1 (stereo not drawn)	none (no result: Lung fibro prol, HUVEC inhibit, H69AR growth 86K)
COc1ccc(C2N(Cc3ccccc3)CC(=O)N2/N=C(\C)c2ccccc2)cc1 (stereo not drawn)	none (no result: Lung fibro prol, HUVEC inhibit, H69AR growth 86K)
CCCCCCCCCCOC(=O)c1csc2nnsc12	none
COc1ccc(-c2nn(-c3ccccc3)cc2/C=N/N=C(N)N)cc1OC	bCat KO growth 1.6, HCT116 PTEN-null 1.2 (no result: Lung fibro prol, HUVEC inhibit, H69AR growth 86K)
CCN1C(=O)/C(=C/c2ccc(C)s2)NC1=S	H69AR growth 86K 4.1
CCOC(=O)C1=C(C)NC(SCC(=O)Nc2nc(C)cs2)=C(C#N)C1c1cccs1 (stereo not drawn)	H69AR growth 86K 37
CCOc1ccccc1NC(=O)/C=C/C(N)=O	H69AR growth 86K 1.3
c1ccc(N(c2ccccc2)c2nc(N3CCCC3)nc(-n3ccnc3)n2)cc1	H69AR growth 86K 20.1
Cc1cc(NC(=O)c2cnn3c(C(F)F)cc(-c4ccccc4)nc23)no1	H69AR growth 86K 25
COc1ccc(OC)c(NC(=O)c2c(NC(=O)CNCc3ccco3)sc3c2CCC3)c1	H69AR growth 86K 16
